Screening data (PubChem BioAssay)
CHO-K1 Ca ag = nonselective activator or artifact in parental CHO-K1 cells. AID 602248. activation, % at 3 µM. Fluo-8 calcium fluorescence; scaled to maximal ATP response, vehicle zero. hit rate 0.48% among 360,000; in the data active = activation above about 15%;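 also: untransfected CHO-K1 host cells lacking M1 receptor as counterscreen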
CHO parental Ca = counter-screen: ATP calcium response change in parental CHO cells; parental CHO-K1, ATP-induced calcium, Fluo-8 fluorescence; inhibition, % at 5.6 µM; hit rate 0.63% among 330,000;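 active = inhibition above that plate's mean sample inhibition plus 3 SD, cut at about 26% in these data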
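Assay system: untransfected parental CHO cell line. Also added: ATP agonist challenge. Dosing: one dose, 5.6 µM nominal. Measured by: Fluo-8 fluorescence. Read-out: % inhibition. Benchmarks: ATP wells versus no-ATP DMSO wells. Repeats: no replicates.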
OX1R antag-1 = blocks the human orexin 1 receptor; inhibition, % at 6.6 µM; hit rate 1.8% among 330,000; OX1R-expressing cells, FRET antagonist read-out; in the data active = inhibition mostly above about 38%, no sharp cut-off; inactive = mostly below about 40%
Target sequence (O43613 whole entry, looked up): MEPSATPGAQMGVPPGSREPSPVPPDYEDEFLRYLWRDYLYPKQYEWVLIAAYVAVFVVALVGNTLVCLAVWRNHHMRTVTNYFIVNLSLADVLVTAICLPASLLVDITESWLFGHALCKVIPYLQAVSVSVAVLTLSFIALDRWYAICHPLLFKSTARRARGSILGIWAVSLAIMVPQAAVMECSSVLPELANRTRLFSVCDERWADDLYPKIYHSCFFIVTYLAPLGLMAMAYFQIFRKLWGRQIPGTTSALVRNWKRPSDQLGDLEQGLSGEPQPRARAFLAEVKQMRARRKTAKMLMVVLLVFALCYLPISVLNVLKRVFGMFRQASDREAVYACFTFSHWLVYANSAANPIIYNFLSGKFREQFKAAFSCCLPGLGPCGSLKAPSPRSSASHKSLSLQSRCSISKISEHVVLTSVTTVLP
CHO-K1 Ca antag = M1 antagonist counterscreen hit in parental CHO-K1 cells; ATP-induced calcium, Fluo-8 fluorescence; inhibition, % at 3 µM; hit rate 0.6% among 360,000; AID 602250;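 active = inhibition above a per-plate cutoff, the plate's mean sample inhibition plus 3 SD, cut at about 24% in these data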
OX1R antag-2 = antagonists of human orexin 1 receptor; AID 434989; CHO/OX1R cells, Fluo-8 calcium fluorescence, orexin A; hit rate 0.43% among 330,000; inhibition, % at 5 µM;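 active = inhibition above its plate's threshold, mean inhibition of all tested compounds on the plate plus 3 SD, cut at about 37% in these data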
M1 PAM parental = counter-screen for M1 PAMs: effect in parental CHO-K1 cells | ATP EC20, Fluo-8 calcium fluorescence; 0% at ATP EC20, 100% at ATP max | AID 602247 | activation, % at 3 µM | hit rate 0.02% among 360,000;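 active = activation above the run cutoff, the mean activation of all test compounds plus 3 SD, cut at about 40% in these data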;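 also: peak over basal fluorescence ratio in a 140 s read after ATP addition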
OX1R HTRF confirm = OX1R (human) antagonism, HTRF confirmed; OX1R-expressing cells, HTRF antagonist assay; hit rate 49% among 1,800; shares compounds with OX1R antag-1; inhibition, % at 6.6 µM; AID 492964; in the data active = inhibition above about 55%;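 also: CHO cells expressing OX1R stimulated with orexin A at about EC80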
CHO-K1 HTRF = signal in parental CHO-K1 cells, OX1R antagonist counter-screen; AID 493232; hit rate 48% among 1,800; HTRF counterscreen; inhibition, % at 6.6 µM; shares compounds with OX1R antag-1; in the data active = inhibition above about 17%
Each line names hits and unclear results; the compound was inactive in the other large screens (follow-up assays come after a bar, where shown). This is a sample that favours compounds with a hit; in the whole collection about 2.9% have one here.

CC1CCN(C(=O)Cn2c3ccc(F)cc3c3nc4n(c(=O)c32)CCCS4)CC1	OX1R antag-1 90.7 | OX1R HTRF confirm inactive | CHO-K1 HTRF inactive
CCOC(=O)[C@H]1[C@H]2COc3ccc(Br)cc3[C@@H]2N2C(=O)CN(Cc3ccccc3)C(=O)[C@@]12C	none
Cc1ccc(S(=O)(=O)N2CCN(C(=O)CC(C)n3nc(C)c(Cl)c3C)CC2)cc1 (stereo not drawn)	none
CN(C)c1nc(N)c(C#N)c(C#N)c1C#N	none (no result: CHO parental Ca, OX1R antag-1, OX1R antag-2)
COc1ccccc1-n1c(SCC(=O)Nc2ccc(NC(C)=O)cc2)nc2c([nH]c3ccccc32)c1=O	none
CCOC(=O)N1CCN(C(=O)CSCC(=O)Nc2nc(-c3ccc(C)cc3)cs2)CC1	none
c1csc(-c2nnc(-c3ccc(N4CCOCC4)cc3)o2)c1	OX1R antag-1 77.3 | OX1R HTRF confirm 83.1 | CHO-K1 HTRF inactive
CC(=O)c1cccc(NC(=O)CCS(=O)(=O)c2cccc3nsnc23)c1	OX1R antag-1 88.9 | OX1R HTRF confirm inactive | CHO-K1 HTRF 24.9
COc1ccc(C2CCN(Cc3cccnc3)CC2O)cc1 (stereo not drawn)	OX1R antag-1 96.0 | OX1R HTRF confirm inactive | CHO-K1 HTRF inactive
O=C(CCS(=O)(=O)c1cccc2nsnc12)NCc1ccccc1	OX1R antag-1 119.7 | OX1R HTRF confirm inactive | CHO-K1 HTRF 38.6
O=C(Cc1c(O)c2ccccc2[nH]c1=O)N(Cc1ccccc1)Cc1ccccc1	none
Cc1cccc(NC(=O)C2CCCN(S(=O)(=O)c3cccc4nsnc34)C2)c1 (stereo not drawn)	OX1R antag-1 91.0 | OX1R HTRF confirm 57.0 | CHO-K1 HTRF inactive
CN(CCO)c1ccc([N+](=O)[O-])cc1C(=O)O	OX1R antag-1 80.4 | OX1R HTRF confirm inactive | CHO-K1 HTRF 25.1
COc1ccc(-c2nn(CCC(=O)O)cc2/C=C2\SC(N)=NC2=O)cc1	OX1R antag-1 77.2 | OX1R HTRF confirm inactive | CHO-K1 HTRF 31.4
CCCC(=O)NC(C)c1nc(-c2ccc(C)cc2)no1 (stereo not drawn)	none
Cc1ccc(SCc2c(C(=O)N/N=C/c3ccccc3)nnn2-c2nonc2N)cc1	none
O=C1C=C(Nc2ccc(O)cc2)C(=O)c2ccccc21	OX1R antag-1 78.5 | OX1R HTRF confirm inactive | CHO-K1 HTRF 24.7
COc1ccc(-c2noc(CCC(=O)NC3CCCCCC3)n2)cc1	none
O=C(Nc1cc(S(=O)(=O)N2CCCCC2)ccc1O)c1ccccc1NS(=O)(=O)c1ccc(F)c(F)c1	OX1R antag-1 82.9 | OX1R HTRF confirm inactive | CHO-K1 HTRF inactive
CCCOC1CCCN(C(=O)c2cc(COc3c(F)cccc3F)on2)C1 (stereo not drawn)	none
O=c1[nH]c2cc(NCCO)c([N+](=O)[O-])cc2[nH]1	OX1R antag-1 166.4 | OX1R HTRF confirm 66.2 | CHO-K1 HTRF 87.7
CCOc1ccc(NC(=O)Cc2c(O)c3ccccc3[nH]c2=O)cc1	none
Cc1cccc(NC(=O)C2CCCN(S(=O)(=O)c3cccc4nsnc34)C2)n1 (stereo not drawn)	OX1R antag-1 84.2 | OX1R HTRF confirm inactive | CHO-K1 HTRF 17.8
CCOC(=O)CC1ON(C)C(=O)N1c1ccc([N+](=O)[O-])cc1 (stereo not drawn)	OX1R antag-1 101.4 | OX1R HTRF confirm inactive | CHO-K1 HTRF inactive
O=C(CSc1ccccc1)N1CCc2ccccc21	none
C[C@H](CO)N1C[C@H](C)[C@H](CN(C)Cc2ccncc2)Oc2cc(-c3ccccc3F)ccc2S1(=O)=O	none (no result: CHO parental Ca, OX1R antag-1, OX1R antag-2)
CCN1CCCC1CNC(=O)C1CCCN(S(=O)(=O)c2cccc3nsnc23)C1 (stereo not drawn)	OX1R antag-1 118.3 | OX1R HTRF confirm inactive | CHO-K1 HTRF 61.6
O=C(/C=C/c1ccc([N+](=O)[O-])cc1)NCc1cccs1	none
CC1CCCN(C(=O)COC(=O)c2ccc(=O)n(Cc3ccccc3)n2)C1 (stereo not drawn)	none
OC(COC1CCCCC1)CN1CCCCC1 (stereo not drawn)	none
Cc1nnc(N/N=C/c2ccccc2F)n1N	none
